{"source": "ChEMBL document CHEMBL1134664", "about": "“Influence of polyamine architecture on the transport and topoisomerase II inhibitory properties of polyamine DNA-intercalator conjugates” (J Med Chem, 2001)", "key": {"L1210 [1]": {"test_system": "L1210", "assay": "Cytotoxicity against murine leukemia (L1210) cells was determined at 47h", "format": "functional, cell-based", "details": "Mus musculus, L1210, 47 h", "how_it_was_run": "(§1)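 L1210 murine leukemia cells in early to mid log phase (under 5% trypan blue positive before the start) were grown at 37 °C in 5% CO2 in 96-well plates with increasing drug concentrations for the stated time. A methotrexate positive control was included in every trial. Viability was read by colorimetric NAD(P)H-dependent formazan production, and the IC50 was taken from this.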"}, "L1210 [2]": {"test_system": "L1210", "assay": "Cytotoxicity against murine leukemia (L1210) cells was determined at 94h", "format": "functional, cell-based", "details": "Mus musculus, L1210, 94 h", "how_it_was_run": "as §1"}}}
{"smiles": "NCCCNCCCCN(CCCN)CCCCNc1c2ccccc2nc2ccccc12", "values": [{"measurement": "IC50", "setting": "L1210 [1]", "value": 23, "unit": "µM"}, {"measurement": "IC50", "setting": "L1210 [2]", "value": 17, "unit": "µM"}]}
{"smiles": "CCCCNc1c2ccccc2nc2ccccc12", "values": [{"measurement": "IC50", "setting": "L1210 [1]", "value": 2, "unit": "µM"}, {"measurement": "IC50", "setting": "L1210 [2]", "value": 2, "unit": "µM"}]}
{"smiles": "NCCCCN(CCCN)CCCCCNc1c2ccccc2nc2ccccc12", "values": [{"measurement": "IC50", "setting": "L1210 [1]", "value": "> 100", "unit": "µM"}, {"measurement": "IC50", "setting": "L1210 [2]", "value": "> 100", "unit": "µM"}]}
{"smiles": "NCCCN(CCCCNCc1c2ccccc2cc2ccccc12)CCCCN(CCCN)CCCCNCc1c2ccccc2cc2ccccc12", "values": [{"measurement": "IC50", "setting": "L1210 [1]", "value": 44, "unit": "µM"}, {"measurement": "IC50", "setting": "L1210 [2]", "value": 61, "unit": "µM"}]}
{"smiles": "NCCCN(CCCCCNCc1c2ccccc2cc2ccccc12)CCCCN(CCCN)CCCCCNCc1c2ccccc2cc2ccccc12", "values": [{"measurement": "IC50", "setting": "L1210 [1]", "value": 18, "unit": "µM"}, {"measurement": "IC50", "setting": "L1210 [2]", "value": 25, "unit": "µM"}]}
{"smiles": "NCCCN(CCCCNc1c2ccccc2nc2ccccc12)CCCCN(CCCN)CCCCNc1c2ccccc2nc2ccccc12", "values": [{"measurement": "IC50", "setting": "L1210 [1]", "value": 40, "unit": "µM"}, {"measurement": "IC50", "setting": "L1210 [2]", "value": 74, "unit": "µM"}]}
{"smiles": "NCCCCN(CCCN)CCCCNc1c2ccccc2nc2ccccc12", "values": [{"measurement": "IC50", "setting": "L1210 [1]", "value": 75, "unit": "µM"}, {"measurement": "IC50", "setting": "L1210 [2]", "value": 55, "unit": "µM"}]}
{"smiles": "NCCCCN(CCCN)CCCCCNCc1c2ccccc2cc2ccccc12", "values": [{"measurement": "IC50", "setting": "L1210 [1]", "value": 7, "unit": "µM"}, {"measurement": "IC50", "setting": "L1210 [2]", "value": 5, "unit": "µM"}]}
{"smiles": "NCCCN(CCCCCNc1c2ccccc2nc2ccccc12)CCCCN(CCCN)CCCCCNc1c2ccccc2nc2ccccc12", "values": [{"measurement": "IC50", "setting": "L1210 [1]", "value": 17, "unit": "µM"}, {"measurement": "IC50", "setting": "L1210 [2]", "value": 23, "unit": "µM"}]}
{"smiles": "NCCCNCCCCN(CCCN)CCCCNc1ccnc2cc(Cl)ccc12", "values": [{"measurement": "IC50", "setting": "L1210 [1]", "value": "> 100", "unit": "µM"}, {"measurement": "IC50", "setting": "L1210 [2]", "value": "> 100", "unit": "µM"}]}
{"smiles": "NCCCCN(CCCN)CCCCNCc1c2ccccc2cc2ccccc12", "values": [{"measurement": "IC50", "setting": "L1210 [1]", "value": 13, "unit": "µM"}, {"measurement": "IC50", "setting": "L1210 [2]", "value": 6, "unit": "µM"}]}
